Five compounds from ChEMBL document CHEMBL1125673, “Synthesis and antiretrovirus properties of 5'-isocyano-5'-deoxythymidine, 5'-isocyano-2',5'-dideoxyuridine, 3'-azido-5'-isocyano-3',5'-dideoxythymidine, and 3'-azido-5'-isocyano-2',3',5'-trideoxyuridine” (J Med Chem, 1991) can be followed below.

For experiment [1], the system named is Human immunodeficiency virus 1. In words: Concentration of compound required to inhibit HIV-1 replication in MT-4 cells by 50%. Conditions: Human immunodeficiency virus 1, MT4. The class given is functional, organism-based. In outline: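 HIV-1 strain HTLV-III_B infection of human MT-4 lymphocytes; EC50 is the compound concentration that inhibits virus-induced cytopathogenicity by 50%.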

Experiment [2] relates to MT4. The experiment is described as follows: Concentration of compound required to reduce MT-4 cells viability by 50%. The experiment is classed as functional. Conditions: Homo sapiens. In outline: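 Uninfected human MT-4 lymphocyte cultures exposed to compound; CC50 is the concentration that lowers cell viability by 50%.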
The nature of experiment [3]: Minimal inhibitory concentration was measured as compound concentration that causes a microscopically visible alteration of C3H cell morphology. The class given is functional. Conditions: Mus musculus. In outline: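 C3H murine embryo fibroblasts exposed to compound and examined by microscope; the minimal inhibitory concentration is the lowest level giving a visible change in cell morphology.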

Experiment [4] has as its system C3H/3T3. The experiment is described as follows: Concentration of compound required to inhibit […] MSV-induced transformation of C3H/3T3 cells by 50%. The conditions noted are these: Mus musculus. The class given is functional, cell-based. In outline: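 Moloney murine sarcoma virus (MSV) infection of murine embryo fibroblast C3H/3T3 cells; EC50 is the compound concentration that inhibits MSV-induced cell transformation by 50%.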
(In general: Protection from cytopathic effect is a common read-out in antiviral testing.)

Each structure is given as a SMILES string. In brackets after ≈: the same amount, converted by molar mass.

For `[C-]#[N+]C[C@H]1OC(n2cc(C)c(=O)[nH]c2=O)C[C@H]1N=[N+]=[N-]` (stereo partly specified), the EC50 (commonly the midpoint of the concentration-response curve) in experiment [1] was greater than 40 µM. The 50% cytotoxic concentration (CC50) (usually the concentration giving 50% cytotoxicity) in experiment [2] is 122 µM.
In experiment [1], `[C-]#[N+]C[C@H]1OC(n2ccc(=O)[nH]c2=O)C[C@H]1N=[N+]=[N-]` (stereo partly specified) registered an EC50 greater than 40 µM. The 50% cytotoxic concentration (CC50) in experiment [2] worked out at 104 µM.
Regarding `[C-]#[N+]C[C@H]1OC(n2ccc(=O)[nH]c2=O)C[C@H]1O` (stereo partly specified), the EC50 in experiment [1] was greater than 200 µM; in experiment [4], greater than 3.2 µM. Besides, the MIC in experiment [3] is 3.2 µM (≈ 0.759 µg/mL). The half-maximal cytotoxic concentration (CC50) in experiment [2] was found to be 125 µM.
In the case of `[C-]#[N+]C[C@H]1OC(n2cc(C)c(=O)[nH]c2=O)C[C@H]1O` (stereo partly specified), the EC50 was greater than 200 µM in experiment [1] and greater than 3.2 µM in experiment [4]. Also, in experiment [3], the MIC amounted to 3.2 µM (≈ 0.804 µg/mL). In experiment [2], this compound registered a CC50 of 144 µM.
For `Cc1cn([C@H]2C[C@H](N=[N+]=[N-])[C@@H](CO)O2)c(=O)[nH]c1=O` [ZIDOVUDINE] the same measures were 0.004 µM, 0.02 µM, greater than 400 µM and 20 µM.
